Only some compounds are listed: those with a hit (about 4.6% of all), similar ones and a draw of the others.
TAAR1 ag: human TAAR1 agonism | Q96RJ0 | CHO RD-HGA16 TAAR1, Fluo-8 calcium fluorescence; vehicle wells 0%, saturating PEA agonist 100% | activation, % at 3 µM | hit rate 0.99% among 360,000 | AID 624467;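 active means activation above the mean activation of all test compounds in the run plus 3 SD, cut at about 38% in these data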
Target sequence (Q96RJ0 whole entry, looked up): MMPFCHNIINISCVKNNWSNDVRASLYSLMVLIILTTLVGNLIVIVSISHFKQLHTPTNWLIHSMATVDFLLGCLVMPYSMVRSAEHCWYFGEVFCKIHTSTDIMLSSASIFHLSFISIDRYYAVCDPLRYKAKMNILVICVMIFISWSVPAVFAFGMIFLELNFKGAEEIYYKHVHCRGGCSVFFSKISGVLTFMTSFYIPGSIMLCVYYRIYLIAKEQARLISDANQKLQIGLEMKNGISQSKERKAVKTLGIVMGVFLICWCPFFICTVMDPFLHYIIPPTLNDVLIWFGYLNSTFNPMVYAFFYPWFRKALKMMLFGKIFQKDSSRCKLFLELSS
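Repeats: no replicates (n 1) | Material: CHO-derived RD-HGA16 cells with stable Gα16 and human TAAR1 | Technique: Kinetic Fluo-8 calcium fluorescence | Schedule: 17-24 h seeding, 75 min 37 °C dye, 30 min RT | Evaluation: % activation from peak over basal fluorescence ratio, DMSO-to-PEA scaled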
OX1R antag-1: antagonists of human orexin 1 receptor (OX1R). O43613. OX1R-expressing cells, FRET antagonist read-out. inhibition, % at 6.6 µM. hit rate 1.8% among 330,000. AID 485270; in the data active means inhibition mostly above about 38%, no sharp cut-off; inactive means mostly below about 40%;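 further: 0% = agonist challenge alone and 100% = reference antagonist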
CHO parental Ca: counter-screen for OX1R antagonists: effect in parental CHO cells. parental CHO-K1, ATP-induced calcium, Fluo-8 fluorescence. inhibition, % at 5.6 µM. hit rate 0.63% among 330,000. AID 463079;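 active means inhibition above that plate's mean sample inhibition plus 3 SD, cut at about 26% in these data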;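 further: 0% = ATP-challenged DMSO wells and 100% = DMSO wells without ATP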
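Material – parental CHO cells · Reagent – ATP stimulus · Compound – single nominal dose of 5.6 µM per compound · Detection – Fluo-8 fluorescence · Read-out basis – percent inhibition of calcium signal · Controls – ATP-challenged DMSO wells low, unchallenged DMSO wells high · Repeats – no replicates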
GPR7 antagonist: blocks human GPR7 receptor signaling; GPR7-expressing cells, fluorescence antagonist assay; inhibition, % at 4.4 µM; hit rate 1.1% among 290,000; in the data active means inhibition above about 16%, passing the limit was not always enough;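 further: cells stimulated with the agonist NPW; 0% = agonist with vehicle and 100% = vehicle without agonist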
Target sequence (P48145 whole entry, looked up): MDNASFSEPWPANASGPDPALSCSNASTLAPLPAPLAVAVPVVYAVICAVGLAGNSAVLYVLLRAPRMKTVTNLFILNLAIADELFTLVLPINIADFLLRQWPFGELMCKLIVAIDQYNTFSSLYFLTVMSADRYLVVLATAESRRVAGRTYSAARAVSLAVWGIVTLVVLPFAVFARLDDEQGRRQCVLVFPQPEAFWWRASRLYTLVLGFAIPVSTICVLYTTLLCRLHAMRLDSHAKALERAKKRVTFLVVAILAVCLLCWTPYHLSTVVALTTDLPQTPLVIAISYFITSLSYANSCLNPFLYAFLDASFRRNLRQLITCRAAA
OX1R antag-2: human HCRTR1 antagonism. O43613. CHO/OX1R cells, Fluo-8 calcium fluorescence, orexin A. inhibition, % at 5 µM. hit rate 0.43% among 330,000;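 active means inhibition above its plate's threshold, mean inhibition of all tested compounds on the plate plus 3 SD, cut at about 37% in these data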;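 further: 0% = orexin A challenge wells and 100% = SB-334867-A antagonist wells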
TAAR1 antag: antagonists of human TAAR1; Q96RJ0; hit rate 1.5% among 360,000; CHO RD-HGA16 TAAR1, Fluo-8 calcium fluorescence, antagonist; inhibition, % at 3 µM;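 active means inhibition above a per-plate cutoff, the mean inhibition of test compounds on that plate plus 3 SD, cut at about 49% in these data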;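 further: 0% = DMSO plus EC80 beta-PEA response and 100% = DMSO alone without agonist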
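Test system – hTAAR1-expressing CHO RD-HGA16 cells, Gα16-coupled · Reagent – β-PEA at EC80 concentration, post-compound challenge · Compound dosing – 3 µM, single point · Timing – 140 s kinetic read after compound, 140 s after agonist · Detection – Fluo-8 intracellular calcium dye fluorescence, real-time kinetic reads · Control set – DMSO and EC80 PEA controls · Repeats – n of 1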
TAAR1 ag confirm: human TAAR1 agonism, confirmed. shares compounds with TAAR1 ag. CHO RD-HGA16 TAAR1, Fluo-8 calcium fluorescence; scaled: DMSO 0%, maximal phenethylamine 100%. activation, % at 3 µM. hit rate 82% among 2,400;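 active means activation above a cutoff set at the run's mean compound activation plus 3 SD, cut at about 39% in these data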
Ga16 ag counter: nonselective agonism, TAAR1 counter-screen | shares compounds with TAAR1 ag | CHO-Ga16 parental, Fluo-8 calcium fluorescence; normalized to maximal ATP response, DMSO zero | hit rate 50% among 2,400 | AID 651787 | activation, % at 3 µM;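 active means activation above the run cutoff, the mean activation over all tested wells plus 3 SD, cut at about 12% in these data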;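 further: 0% = DMSO wells and 100% = maximal ATP response on the peak over basal ratio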
TAAR1 desens: counter-screen for human TAAR1 agonists: agonists that desensitize TAAR1; shares compounds with TAAR1 ag; CHO RD-HGA16 hTAAR1, Fluo-8 calcium, beta-PEA response inhibition; inhibition, % at 3 µM; hit rate 46% among 2,400;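 active means inhibition above the run cutoff, the mean inhibition of all test compounds plus 3 SD, cut at about 49% in these data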;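 further: beta-PEA stimulus applied at its EC80; loss of beta-PEA calcium signal after compound pretreatment read as receptor desensitization; 0% = DMSO with beta-PEA at EC80 and 100% = DMSO alone without agonist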
Ga16 antag count: nonselective Ga16 antagonist in TAAR1 agonist counter-screen; hit rate 39% among 2,400; shares compounds with TAAR1 ag; CHO-Ga16 ATP-induced calcium, Fluo-8 fluorescence; inhibition, % at 3 µM;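 active means inhibition above the plate's mean compound inhibition plus 3 SD, computed per plate, cut at about 22% in these data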;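 further: 0% = EC80 ATP with DMSO and 100% = DMSO wells without ATP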
Starred values were filed as active, the others as inactive; . = no result given.

SMILES	TAAR1 ag	OX1R antag-1	CHO parental Ca	GPR7 antagonist	OX1R antag-2	TAAR1 antag	TAAR1 ag confirm	Ga16 ag counter	TAAR1 desens	Ga16 antag count
COC(=O)c1cccnc1-n1c(=O)c2cccnc2n(Cc2cccc(C(F)(F)F)c2)c1=O	-3	33	-14	-6	-27	-36	.	.	.	.
O=C(NCc1ccccc1)N1CCN(c2ccc(Cl)c(Cl)c2)CC1	95*	47	42*	14	38	101*	18	10	43	36*
O=C(NCc1ccccc1Cl)C1CCC(=O)N(CCCN2CCCC2=O)C1 (stereo not given)	1	-2	-15	-13	-12	-1	.	.	.	.
Cc1cc(C)nc(/N=C(\N)Nc2ccc(S(=O)(=O)O)cc2)n1	13	.	.	2	.	5	.	.	.	.
Cc1ccc(CNC(=O)CCC(=O)n2ncc3cc(C)ccc32)cc1	-3	2	7	-6	-3	-18	.	.	.	.
OC(c1cc(-c2ccc(C(F)(F)F)cc2)nc(C(F)(F)F)c1)C1CCCCN1 (stereo not given)	82*	-16	8	42*	-2	48	82*	62*	69*	70*
Cc1ccccc1OCCn1c(=O)oc2ccccc21	17	25	3	10	-3	26	.	.	.	.
Cc1cc(C(F)F)n2ncc(C(=O)NCCc3ccccc3Cl)c2n1	68*	17	-17	-9	-19	14	69*	1	32	5
C/C(CC(=O)NCCc1ccccc1)=N\NC(=O)COc1ccc(Br)cc1	11	8	-11	-4	-1	1	.	.	.	.
CCN(CCCCCN(C)C)Cc1cc2ccccc2o1	5	-2	0	3	9	-27	.	.	.	.
CSc1nc(-c2ccc(Cl)cc2)nn1S(=O)(=O)c1ccccc1	.	10	-8	-4	-8	.	.	11	.	-4
Cc1ccc(S(=O)(=O)Cc2ccc(C(=O)N3CCc4ccccc4C3)o2)cc1	69*	9	-8	5	-26	64*	48*	5	11	16
O=c1c2cnn(-c3ccc(F)cc3)c2ncn1Cc1ccccc1	43*	0	-3	-6	-20	50*	4	4	6	12
COc1ccc(C(=O)NC(=S)NNC(=O)c2ccncc2)cc1Br	60*	6	1	.	-2	14	35	32*	22	18
c1ccc(CCNC2=NCCS2)cc1	50*	10	-3	-5	-17	3	75*	1	28	8
O=C(CCC(=O)N/N=C/c1ccccc1O)NCc1ccccc1	42*	20	-5	-10	-15	20	57*	0	35	4
O=C(O)C1CC(=O)N(CCc2ccccc2)C1 (stereo not given)	44*	0	0	-1	-18	17	72*	3	0	6
Cc1ccc2c(c1)[nH]c1c(=O)n(Cc3ccco3)cnc12	73*	9	10	-5	-4	28	101*	74*	89*	66*
COc1ccccc1CCNC(=O)CC1C(=O)NCCN1CCCc1ccccc1 (stereo not given)	74*	25	-24	3	-33	17	71*	2	43	11
CC1(C(=O)O)CCN1C(=O)c1cccc(OC(F)(F)F)c1 (stereo not given)	1	.	.	.	.	-27	.	.	.	.
CN(CC(=O)Nc1cccc(F)c1)C(=O)CN1C(=O)NC2(CCCC2)C1=O	-1	2	1	.	-4	-9	.	.	.	.
CN(C)c1ccc(/C=C2\SC(=S)N(Nc3ncc(C(F)(F)F)cc3Cl)C2=O)cc1	123*	8	76*	8	100*	87*	76*	122*	77*	90*
CC1CCC(C(C)C)C(OC(=O)COC(=O)c2ccc(N)cc2)C1 (stereo not given)	2	16	-2	-16	-24	-4	.	.	.	.
COCCNC(=O)C1(C)CCN(C(=O)c2cc(C)n(C(C)(C)C)n2)C1 (stereo not given)	2	.	.	.	.	-18	.	.	.	.
C[C@H](O)c1[nH]c2cc(F)ccc2c1[C@H](C)O	0	10	-11	4	-19	2	.	.	.	.
SMILES	TAAR1 ag	OX1R antag-1	CHO parental Ca	GPR7 antagonist	OX1R antag-2	TAAR1 antag	TAAR1 ag confirm	Ga16 ag counter	TAAR1 desens	Ga16 antag count
COc1ccc(CC(N)c2csc(NC(=O)CCc3ccccc3)n2)cc1 (stereo not given)	62*	.	.	.	.	59*	31	28*	40	37*
O=C(CNC(=O)c1cccc(F)c1)N/N=C/C=C/c1ccccc1	.	6	-14	-10	-17	.	.	-1	.	5
Cc1cccc(NC2=NCC(=O)N2CCc2ccccc2)c1	86*	18	-12	18	-16	51*	106*	5	85*	2
CCN(C(=O)COC(=O)CNS(=O)(=O)c1ccccc1)c1ccccc1	3	12	2	2	-7	13	.	.	.	.
CCOC(=O)C(NCCc1ccccc1)(NC(=O)CC)C(F)(F)F (stereo not given)	94*	28	-10	-6	10	52*	98*	5	80*	-2
CCOC(=O)C1=C(COC(=O)/C=C/c2ccc(OC)cc2)NC(=O)NC1C (stereo not given)	13	.	.	.	.	43	.	.	.	.
CC1=CC(C)(C)N2C(=O)C3(SCC(=O)N3c3ccc(F)cc3)c3cc(C)cc1c32 (stereo not given)	54*	7	12	11	-11	34	39*	25*	27	28*
CCOCCOc1cccc(C(=O)NC(c2ccccc2)c2ccccc2)c1	.	-5	-6	-4	-22	.	.	8	.	12
NNC(=O)/C(=C/c1cccs1)NC(=O)c1ccccc1Cl	3	11	-27	-4	-23	-11	.	.	.	.
Nc1ccccc1SSc1ccccc1N	46*	16	-1	-2	7	16	34	11	3	7
CN(CCc1ccccn1)C(=O)Nc1ccc(Cl)cc1	10	6	-2	9	1	10	.	.	.	.
Cc1ccc(S(=O)(=O)/N=S(/c2ccccc2)C(C)C)cc1 (stereo not given)	2	5	-6	-5	3	-15	.	.	.	.

Source: PubChem BioAssay
